# ChEMBL document CHEMBL1153760, “Identification and structure-activity relationships of chromene-derived selective estrogen receptor modulators for treatment of postmenopausal symptoms” (J Med Chem, 2009)
# Active and inactive are the calls of the source. The rule behind the calls is not given here.
# Tests used:
# Rattus norvegicus [1] = experiment: Decrease in bone resorption in ovariectomized rat assessed as decrease in urine deoxypyridinoline level at 0.1 mg/kg, po administered daily measured after 6 weeks; format: functional, organism-based; set-up: dose 0.1 mg/kg
# How it was run: (§1)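 Adult (>6 months) female rats, housed singly on a casein-based diet, ovariectomized under sterile conditions and anesthesia; 6-14 per group. From 24 h after surgery, daily oral gavage of an aqueous suspension in 0.5% Methocel for 2 or 6 weeks. […] Urine deoxypyridinoline measured as bone-resorption marker.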
# Rattus norvegicus [2] = experiment: Increase in vaginal fluidity in ovariectomized rat at 0.1 mg/kg, po administered daily measured after 6 weeks by cytology analysis; format: functional, organism-based; set-up: dose 0.1 mg/kg
# How it was run: (§2)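 Ovariectomized adult female rats dosed daily by oral gavage (0.5% Methocel suspension) for 2 or 6 weeks from 24 h after surgery. Vaginal fluid collected with a cotton swab and its absolute weight determined per animal.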
# Rattus norvegicus [3] = experiment: Decrease in tail skin temperature rise in morphine-addicted Sprague-Dawley rat hot flush model at 0.3 mg/kg, po administered daily measured for 60 mins after naloxone-induced morphine withdrawal; format: functional, organism-based; set-up: dose 0.3 mg/kg
# How it was run: (§3)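 Ovariectomized adult female Sprague-Dawley rats (3 months), 8-25 per group; oral gavage starting 6 days post-ovariectomy, sesame oil vehicle, suspension. Morphine given sc at 75 and 150 mg on treatment days 3 and 5. On the last day, under ketamine (80 mg/kg, im), tail thermistor; baseline about 20 min, then naloxone 2.0 mg/kg sc and tail skin temperature recorded 60 min. Multiple comparisons at each time point.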
# Rattus norvegicus [4] = experiment: Decrease in bone resorption in ovariectomized rat assessed as decrease in urine deoxypyridinoline level at 0.003 to 0.3 mg/kg, po administered daily measured after 6 weeks; format: functional, organism-based; how it was run: as §1
# Rattus norvegicus [5] = experiment: Increase in uterine weight in po dosed ovariectomized rat osteopenia model administered daily measured after 6 weeks; format: functional, organism-based
# Rattus norvegicus [6] = experiment: Increase in uterine weight in ovariectomized rat osteopenia model at 1 mg/kg, po administered daily measured after 6 weeks; format: functional, organism-based; set-up: dose 1 mg/kg
# Rattus norvegicus [7] = experiment: Estrogenic activity in ovariectomized rat assessed as increase in uterine epithelial thickness at 0.1 mg/kg, po administered daily measured after 6 week by immunohistochemical analysis; format: functional, organism-based; set-up: dose 0.1 mg/kg
# Rattus norvegicus [8] = experiment: Estrogenic activity in ovariectomized rat assessed as minor increase in uterine epithelial thickness at 0.001 to 0.3 mg/kg, po administered daily measured after 6 week by immunohistochemical analysis; format: functional, organism-based
# Rattus norvegicus [9] = experiment: Effect on bone turnover in po dosed ovariectomized rat assessed as prevention of tibial bone loss administered daily measured after 6 weeks by ex vivo peripheral quantitative computerized tomography; format: functional, organism-based
# Rattus norvegicus [10] = experiment: Effect on bone turnover in ovariectomized rat assessed as prevention of tibial bone density at 0.3 mg/kg, po administered daily measured after 6 weeks by ex vivo peripheral quantitative computerized tomography; format: functional, organism-based; set-up: dose 0.3 mg/kg
# Rattus norvegicus [11] = experiment: Decrease in plasma cholesterol level in ovariectomized rat osteopenia model at 0.01 to 0.1 mg/kg, po administered daily measured after 6 weeks; format: functional; set-up: scale not given: the % may be the effect or the level left; conditions: dose mg/kg 0.01-0.1
# Rattus norvegicus [12] = experiment: Decrease in plasma cholesterol level in ovariectomized rat osteopenia model at 0.003 to 0.3 mg/kg, po administered daily measured after 2 weeks; format: functional, organism-based
# Rattus norvegicus [13] = experiment: Decrease in plasma cholesterol level in ovariectomized rat osteopenia model at 0.03 mg/kg, po administered daily measured after 6 weeks; format: functional; set-up: scale not given: the % may be the effect or the level left
# Rattus norvegicus [14] = experiment: Decrease in plasma cholesterol level in ovariectomized rat osteopenia model at 0.3 mg/kg, po administered daily measured after 6 weeks; format: functional; set-up: scale not given: the % may be the effect or the level left
# Rattus norvegicus [15] = experiment: Increase in vaginal fluidity in po dosed ovariectomized rat administered daily measured after 2 weeks […]; format: functional, organism-based; how it was run: as §2
# Rattus norvegicus [16] = experiment: Decrease in tail skin temperature rise in morphine-addicted Sprague-Dawley rat hot flush model at 0.01 to 10 mg/kg, po administered daily measured for 60 mins after naloxone-induced morphine withdrawal; format: functional, organism-based; how it was run: as §3
# Estrogen receptor beta = Estrogen receptor beta (Homo sapiens, UniProt Q92731); experiment: Inhibition of fluormone ES2 binding to estrogen receptor beta after 1 hr by fluorescence polarization assay
# Estrogen receptor beta, sequence (Q92731 whole entry): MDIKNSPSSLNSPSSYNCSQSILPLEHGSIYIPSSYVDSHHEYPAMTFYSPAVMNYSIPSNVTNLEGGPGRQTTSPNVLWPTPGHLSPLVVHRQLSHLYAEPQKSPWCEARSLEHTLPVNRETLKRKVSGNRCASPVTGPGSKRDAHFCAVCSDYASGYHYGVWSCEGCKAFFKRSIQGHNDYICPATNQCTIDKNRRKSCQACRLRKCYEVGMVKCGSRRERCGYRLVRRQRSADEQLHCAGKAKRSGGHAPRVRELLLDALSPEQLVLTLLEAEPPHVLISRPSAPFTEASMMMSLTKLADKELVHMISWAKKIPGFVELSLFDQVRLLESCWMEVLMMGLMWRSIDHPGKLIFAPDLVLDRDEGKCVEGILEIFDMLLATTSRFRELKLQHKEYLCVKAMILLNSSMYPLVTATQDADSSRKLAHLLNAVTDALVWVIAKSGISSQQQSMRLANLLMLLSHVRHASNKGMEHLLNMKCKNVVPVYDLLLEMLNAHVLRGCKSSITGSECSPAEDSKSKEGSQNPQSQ
# Estrogen receptor [17] = target: T1, Estrogen receptor (Homo sapiens, UniProt P03372); experiment: Displacement of radiolabeled estrogen from estrogen receptor alpha by scintillation counting
# T1 sequence (P03372 whole entry): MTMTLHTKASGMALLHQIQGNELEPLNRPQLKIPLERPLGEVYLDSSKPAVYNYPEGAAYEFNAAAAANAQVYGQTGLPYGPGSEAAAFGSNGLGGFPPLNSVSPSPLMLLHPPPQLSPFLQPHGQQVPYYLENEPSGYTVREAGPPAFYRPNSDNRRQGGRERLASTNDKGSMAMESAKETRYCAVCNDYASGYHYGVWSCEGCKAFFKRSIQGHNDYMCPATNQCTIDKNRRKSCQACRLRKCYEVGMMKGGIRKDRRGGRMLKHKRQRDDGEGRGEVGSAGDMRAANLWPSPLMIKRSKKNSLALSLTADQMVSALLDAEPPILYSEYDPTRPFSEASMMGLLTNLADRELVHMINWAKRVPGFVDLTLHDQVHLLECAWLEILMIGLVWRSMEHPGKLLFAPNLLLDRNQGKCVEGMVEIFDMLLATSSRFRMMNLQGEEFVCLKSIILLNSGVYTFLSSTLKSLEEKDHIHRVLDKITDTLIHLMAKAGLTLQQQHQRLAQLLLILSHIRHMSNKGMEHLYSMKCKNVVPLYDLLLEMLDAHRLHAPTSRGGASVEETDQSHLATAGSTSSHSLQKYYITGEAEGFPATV
# Estrogen receptor [18] = target: T1, Estrogen receptor; experiment: Antagonist activity at estrogen receptor in human Ishikawa cells assessed as 17-beta-estradiol-induced alkaline phosphatase activity after 3 days by chemiluminescence assay; format: functional, cell-based
# Rattus norvegicus [19] = species on record: Rattus norvegicus; experiment: animal or person; format: functional; conditions: Uterus, 72 h, route oral
# [20] = Oral bioavailability in rat at 10 mg/kg administered as single dose by LC-MS/MS analysis; format: ADME, organism-based; conditions: in vivo
# How it was run: (§4)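 Single-dose rat pharmacokinetics. IV dosing at 1-3 mg/kg as a solution in 10% β-cyclodextrin; oral gavage at 10 mg/kg as a uniform suspension in 0.5% methylcellulose. Blood (0.5 mL) collected into heparinized tubes by orbital sinus puncture after dosing. Plasma extracted into acetonitrile with an internal standard and analysed by LC-MS-MS against standards to obtain PK parameters.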
# [21] = Cmax in rats after 10 mg/kg oral dose; format: ADME, organism-based; set-up: dose 10 mg/kg, route oral; conditions: rat, in vivo; how it was run: as §4
# [22] = Tmax in rat at 10 mg/kg, po administered as single dose by LC-MS/MS analysis; format: ADME, organism-based; set-up: dose 10 mg/kg, route oral; conditions: in vivo; how it was run: as §4
# [23] = Half life in rat at 10 mg/kg, po administered as single dose by LC-MS/MS analysis; format: ADME, organism-based; set-up: dose 10 mg/kg, route oral; conditions: in vivo; how it was run: as §4
# [24] = AUC in rat at 10 mg/kg, po administered as single dose by LC-MS/MS analysis; format: ADME, organism-based; set-up: dose 10 mg/kg, route oral; conditions: plasma; how it was run: as §4
# [25] = Cmax in rats after 2 mg/kg intravenous dose; format: ADME, organism-based; set-up: dose 2 mg/kg, route intravenous; conditions: rat, in vivo; how it was run: as §4
# [26] = Tmax in rat at 2 mg/kg, iv administered as single dose by LC-MS/MS analysis; format: ADME, organism-based; set-up: dose 2 mg/kg, route intravenous; conditions: in vivo; how it was run: as §4
# [27] = Half life in rat at 2 mg/kg, iv administered as single dose by LC-MS/MS analysis; format: ADME, organism-based; set-up: dose 2 mg/kg, route intravenous; conditions: in vivo; how it was run: as §4
# [28] = AUC in rat at 2 mg/kg, iv administered as single dose by LC-MS/MS analysis; format: ADME, organism-based; set-up: dose 2 mg/kg, route intravenous; conditions: plasma; how it was run: as §4
# Rattus norvegicus [29] = experiment: Increase in uterine weight in ovariectomized rat osteopenia model at 1.4 mg/kg, po administered daily measured after 6 weeks; format: functional, organism-based; set-up: dose 1.4 mg/kg
# Rattus norvegicus [30] = experiment: Estrogenic activity in ovariectomized rat assessed as minor increase in uterine epithelial thickness at 1.4 mg/kg, po administered daily measured after 6 week by immunohistochemical analysis; format: functional, organism-based; set-up: dose 1.4 mg/kg
# Rattus norvegicus [31] = experiment: Decrease in bone resorption in ovariectomized rat assessed as decrease in urine deoxypyridinoline level at 1.4 mg/kg, po administered daily measured after 6 weeks; format: functional, organism-based; set-up: dose 1.4 mg/kg
# Rattus norvegicus [32] = experiment: Decrease in tail skin temperature rise in morphine-addicted Sprague-Dawley rat hot flush model at 1.4 mg/kg, po administered daily measured for 60 mins after naloxone-induced morphine withdrawal; format: functional, organism-based; set-up: dose 1.4 mg/kg
# How it was run: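 Adult female Sprague-Dawley rats (3 months), 8-25 per group, ovariectomized; oral gavage started 6 days post-surgery; morphine suspension 75 and 150 mg sc on treatment days 3 and 5; last day ketamine 80 mg/kg im, tail thermistor baseline ~20 min, naloxone 2.0 mg/kg sc, tail skin temperature for 60 min; multiple comparisons per time point.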
smiles,measurement,setting,value
C#C[C@]1(O)CC[C@H]2[C@@H]3CCc4cc(O)ccc4[C@H]3CC[C@@]21C,Activity,Rattus norvegicus [1],Active
same,Activity,Rattus norvegicus [2],Active
same,Activity,Rattus norvegicus [3],Active
COc1ccc2c(c1)O[C@H](c1ccc(OCCN3CCCCC3)cc1)C1=C2CCOc2cc(OC)ccc21,Activity,Rattus norvegicus [4],Active
same,Activity,Rattus norvegicus [5],Dose-dependent effect
same,Activity,Rattus norvegicus [6],inactive
same,Activity,Rattus norvegicus [7],Active
same,Activity,Rattus norvegicus [8],Active
same,Activity,Rattus norvegicus [9],Dose-dependent effect
same,Activity,Rattus norvegicus [10],Active
same,Activity,Rattus norvegicus [11],60%
same,Activity,Rattus norvegicus [12],Active
same,Activity,Rattus norvegicus [13],50%
same,Activity,Rattus norvegicus [14],50%
same,Activity,Rattus norvegicus [15],Dose-dependent effect
same,Activity,Rattus norvegicus [2],Active
same,Activity,Rattus norvegicus [16],Active
same,IC50,Estrogen receptor beta,Not Active
same,IC50,Estrogen receptor [17],64 nM
same,IC50,Estrogen receptor [18],1740 nM
same,inhibition in vivo at 1 mg/kg,Rattus norvegicus [19],121%
same,bioavailability,[20],30.8%
same,Cmax,[21],168 ng/mL
same,Tmax,[22],5 h
same,half-life,[23],432 min
same,AUC,[24],2270 ng·h/mL
same,Cmax,[25],1040 ng/mL
same,Tmax,[26],4.8 min
same,half-life,[27],349 min
same,AUC,[28],1390 ng·h/mL
CC(C)(C)C(=O)Oc1ccc2c(c1)O[C@H](c1ccc(OCCN3CCCCC3)cc1)C1=C2COc2cc(OC(=O)C(C)(C)C)ccc21,Activity,Rattus norvegicus [29],Active
same,Activity,Rattus norvegicus [6],inactive
same,Activity,Rattus norvegicus [30],Active
same,Activity,Rattus norvegicus [31],Active
same,Activity,Rattus norvegicus [32],Active
